High-throughput results deposited in PubChem by Johns Hopkins Ion Channel Center.
The list is not random: actives were taken first. Their share in the collection is about 3.5%.
MrgX1 allo act – positive allosteric modulators of MrgX1, primary screen, HEK293 cells, Fluo-4 calcium flux. Mas-related G-protein coupled receptor member X1 (Homo sapiens), Q96LB2. FDSS; hits give high values. B-score at 10 µM. 310,000 compounds, 0.63% hits;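 active means plate-corrected calcium response at least 3 library SD above typical, normal starting fluorescence, not activating the receptor alone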;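 further: compound read alongside a low EC10 to EC30 dose of BAM8-22 agonist; peak minus trough fluorescence over baseline measured at the second addition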
Target sequence (Q96LB2 whole entry, looked up): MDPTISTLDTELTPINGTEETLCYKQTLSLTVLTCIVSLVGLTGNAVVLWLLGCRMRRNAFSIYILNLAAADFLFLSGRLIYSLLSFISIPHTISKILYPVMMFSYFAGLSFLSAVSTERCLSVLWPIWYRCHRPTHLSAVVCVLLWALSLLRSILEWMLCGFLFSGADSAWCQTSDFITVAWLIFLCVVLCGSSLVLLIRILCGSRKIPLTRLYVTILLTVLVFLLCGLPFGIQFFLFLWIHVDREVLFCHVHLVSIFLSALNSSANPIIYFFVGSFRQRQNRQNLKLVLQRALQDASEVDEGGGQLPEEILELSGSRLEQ
MrgX1 antag – antagonists of human MrgX1 receptor, primary screen, HEK293 cells, Fluo-4 calcium flux; BAM8-22 antagonism; hits give low values; B-score at 10 µM; 310,000 compounds, 1.3% hits; AID 588676, 2011;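 active means calcium-response B-score plate-corrected more than 3 library SD below zero, starting fluorescence within 5 deviations, no agonist response on first addition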;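 further: peak minus trough fluorescence over baseline after final BAM8-22 challenge near maximal dose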
RGS4 act – RGS4 potentiators or activators, primary screen, cell-based, HEK293 M3R inducible RGS4, calcium flux. 310,000 compounds, 0.92% hits. B-score at 10 µM. carbachol calcium flux Fluo4; hits give low values. AID 463111, 2010;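 active means B-score of the integrated calcium signal more than 4 SD below the library mean, with starting fluorescence not abnormally high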;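 further: negative B-score means reduced calcium response which marks RGS4 activation or potentiation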
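Material: M3R-expressing HEK293 line, RGS4 induced by doxycycline | Schedule: Overnight RGS4 induction, 30 min dye load 37 °C, 20 min compound RT | Measured by: Fluo4 fluorescence kinetic imaging of calcium | Read-out: Integrated calcium ratio converted to B score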
MrgX1 agonist – agonists of human MrgX1 receptor, primary screen, HEK293 cells, Fluo-4 calcium flux; Mas-related G-protein coupled receptor member X1 (Homo sapiens), Q96LB2; Fluo-4 calcium fluorescence, agonist mode; hits give high values; B-score at 10 µM; 310,000 compounds, 0.44% hits; AID 588627, 2011;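 active means calcium response B-score plate-corrected fluorescence ratio at least 3 library SD, with starting fluorescence B-score inside 5 SD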
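Test system: HEK293 cells stably expressing human MrgX1 receptor; Input: fifteen thousand cells per well; Dosing: compound delivered in addition one of three; Schedule: overnight seeding, then 1 h dark dye loading; Technique: Fluo-4 NW calcium fluorescence; Measure: B-scored fluorescence response ratio; Controls: positive and negative controls per plate.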
RGS4 block – RGS4 inhibitors, primary screen, cell-based, HEK293 M3R inducible RGS4, calcium flux; Regulator of G-protein signaling 4 (Homo sapiens), P49798; Fluo-4 calcium flux; hits give high values; triggered by carbachol at its EC20; B-score at 10 µM; 310,000 compounds, 0.45% hits; AID 463165, 2010;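 active means B-score, a plate-corrected calcium signal, over three deviations above library mean, with baseline fluorescence within five deviations of library mean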;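 further: RGS4 expression induced by doxycycline in cells with stable M3 receptor; B-score is computed from the integrated fluorescence ratio over baseline after carbachol; higher B-score means a larger calcium signal and so more RGS4 inhibition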
Target sequence (P49798 whole entry, looked up): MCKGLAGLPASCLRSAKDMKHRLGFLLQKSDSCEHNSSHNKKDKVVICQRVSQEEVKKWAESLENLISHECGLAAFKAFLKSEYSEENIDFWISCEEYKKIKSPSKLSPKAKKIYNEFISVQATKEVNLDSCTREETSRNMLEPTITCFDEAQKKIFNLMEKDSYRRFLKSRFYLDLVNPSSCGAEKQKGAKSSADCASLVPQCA
RGS4 activ val – reduced carbachol calcium response, RGS4-induced M3R cells, confirmation, RGS4 activator project, cell-based, HEK293 M3R/RGS4 inducible, calcium flux, duplicate; shares compounds with RGS4 act; carbachol calcium flux Fluo4; inhibition, % at 10 µM; 1,100 compounds, 89% hits; AID 602282, 2012;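 active means inhibition above 3 SD of the buffer control wells, cut at about 41% in these data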;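 further: signal is the integrated peak-minus-minimum Fluo4 fluorescence over baseline ratio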
M3R Ca counter – activity in cells without induced RGS4 expression; shares compounds with RGS4 act; 1,100 compounds, 82% hits; inhibition, % at 10 µM; HEK293 M3R non-induced RGS4, Fluo4 calcium flux; after carbachol challenge at its EC90; AID 602283;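 active means inhibition exceeding 3 SD of buffer-only control wells, cut at about 26% in these data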;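 further: percent drop in integrated peak-minus-baseline over baseline Fluo4 ratio after carbachol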
The depositor's hits bear a star; i = inactive; nt = no result given.

SMILES	MrgX1 allo act	MrgX1 antag	RGS4 act	MrgX1 agonist	RGS4 block	RGS4 activ val	M3R Ca counter
O=C(Nc1ccc(N2CCN(C(=O)c3ccccc3F)CC2)cc1)c1ncn[nH]1	i	i	i	i	i	nt	nt
CN1CCN(CCNC(=O)c2ccc3nc(-c4ccc(F)cc4)c(-c4ccc(F)cc4)nc3c2)CC1	i	i	-9.7*	i	i	90*	84*
O=C(NC1CCN(S(=O)(=O)c2ccccc2C(F)(F)F)CC1)c1ccco1	i	i	i	i	i	nt	nt
COC(=O)c1ccc(NC(=S)Nc2ccccc2)cc1	i	i	i	i	i	nt	nt
CCNc1nc(NC(C)(C)C)nc(N2CCCCC2)n1	i	i	-7.9*	i	i	94*	93*
CCOCCN1CCN(C2c3ccccc3CSc3ccccc32)CC1 (stereo not drawn)	i	i	-13*	i	i	92*	90*
Cc1ccc2c(c1)C1CC(C)(O2)N(c2cccc(C(=O)N3CCN(c4ccccn4)CC3)c2)C(=O)N1 (stereo not drawn)	i	i	i	i	i	nt	nt
C/C(=N\N=C1\NC(=O)C(CC(=O)Nc2ccc(Cl)cc2)S1)c1ccco1 (stereo not drawn)	i	i	i	i	i	nt	nt
COc1ccc(OC)c2[nH]c(=O)c(CCNC(=O)c3cccs3)cc12	i	i	i	i	i	nt	nt
COc1ccc(C)c2sc(=NC(=O)c3cccc(N4C(=O)CCC4=O)c3)n(C)c12	i	i	i	i	i	nt	nt
Cc1nn(CCC(=O)O)c2nc(-c3cccnc3)cc(C(F)(F)F)c12	i	i	i	i	i	nt	nt
CCOc1ccc(OCC)c(NC(=O)Cn2c(C)nc3ccccc3c2=O)c1	i	i	i	i	i	nt	nt
O=C(Cn1cnnn1)NCc1ccccc1	i	i	i	i	i	nt	nt
Cc1c(C(=O)OCCN2CCCCC2)oc2ccccc12	i	i	-11*	i	i	94*	91*
CC(=O)N(C)c1ccc(NC(=O)Nc2ccc(Cl)cc2)cc1	i	i	-8.3*	i	i	93*	68*
COC(=O)c1cc2ccsc2n1Cc1nc(-c2ccc(OC)cc2)oc1C	i	i	-11*	i	i	92*	79*
COc1cc(NC(=O)c2cc3ccccc3cc2OC)ccc1NC(=O)c1cccs1	i	i	-9.1*	i	i	76*	0
COc1ccc(-c2cc(C(=O)N3CCN(c4ccccc4O)CC3)c3ccccc3n2)cc1OC	i	i	-7.7*	i	i	92*	82*
COc1cccc(C(=O)C2CCCN(Cc3cccc(-n4nc(C)cc4C)c3)C2)c1 (stereo not drawn)	i	i	-9.8*	i	i	93*	75*
CN(C)CCN(C(=O)c1ccc(C(=O)c2ccccc2)cc1)c1nc2cc3c(cc2s1)OCCO3	i	i	-9.1*	i	i	90*	74*
COc1cccc(C(=O)Nc2cccc(-c3nnc(-c4ccccc4)o3)c2)c1	i	i	-11*	i	i	76*	37*
Cc1ccc(C(=O)N2CCN(c3ccc(NC(=O)COc4ccccc4C)cc3)CC2)cc1	i	i	-8.4*	i	i	61*	39*
Cc1ccc(C(=O)NC(=S)Nc2ccc(CN3CCCCC3)cc2)c(C)c1	i	i	-7.6*	i	i	82*	84*
O=C(C1CCN(S(=O)(=O)c2cc(Cl)ccc2Cl)CC1)N1CCCC1	i	i	i	i	i	nt	nt
COc1ccc(CN2[C@@H](CC(C)=O)c3ccc(/C=C/C(C)=O)cc3S2(=O)=O)cc1	i	i	i	i	i	nt	nt
SMILES	MrgX1 allo act	MrgX1 antag	RGS4 act	MrgX1 agonist	RGS4 block	RGS4 activ val	M3R Ca counter
Cc1ccc(C(=O)NCCc2nnc3ccc(NCCCN4CCOCC4)nn23)cc1	i	i	i	i	i	nt	nt
CCN(CC)S(=O)(=O)c1ccc(C(=O)OCn2c(SC)nnc(C)c2=O)cc1	i	i	i	i	i	nt	nt
CCNC(=O)Nc1ccc(OC)cc1OC	i	i	i	i	i	nt	nt
FC(F)(F)c1nc(-c2cccs2)ncc1-c1nnnn1-c1ccc(Cl)cc1	i	i	-8.9*	i	i	92*	58*
Cc1nccn1CC(O)Cn1c2ccccc2c2ccccc21 (stereo not drawn)	i	i	-7.7*	i	i	86*	29*
COc1ccccc1C(=O)NNC(=O)c1ccc(F)cc1	i	i	i	i	i	nt	nt
CCN1CCN(CC(=O)Nc2ccc(S(=O)(=O)N3C(C)CCCC3C)cc2)CC1 (stereo not drawn)	i	i	i	i	i	nt	nt
Cc1ccc(N(Cc2ccc([N+](=O)[O-])cc2)C(=O)c2ccco2)cc1C	i	i	-11*	i	i	88*	40*
CCCNC(=O)c1ccccc1NC(=O)c1ccc2c(c1)NC(=O)C(C)S2 (stereo not drawn)	i	i	-7.8*	i	i	72*	29*
C=C(C)CSc1nc2sc3c(c2c(=O)n1C1CCCCC1)CCN(C)C3	i	i	-7.8*	i	i	93*	86*
COc1ccc(C2(C(=O)Nc3ccc(C)c(C)c3)CCOCC2)cc1	i	i	i	i	i	nt	nt
CCOc1cc(/C=C2/NC(=O)N(CC(=O)Nc3cccc(C)c3)C2=O)ccc1O	i	i	i	i	i	nt	nt
CC(C)CC(COCc1ccc(F)cc1)N1CCN(C(=O)c2cccc(C(F)(F)F)c2)CCC1=O (stereo not drawn)	i	i	i	i	i	nt	nt
CCN=C1SC(C(=O)Nc2cccc(Br)c2)CC(=O)N1CC (stereo not drawn)	i	i	-7.8*	i	i	56*	84*
CCOCCc1c(O)nc(SCC)[nH]c1=O	i	i	i	i	i	nt	nt
CC(O)(C#CCN1CCCCCC1)c1ccccc1 (stereo not drawn)	i	i	-9.8*	i	i	66*	84*
